Measured values published in ChEMBL document CHEMBL1765023, “Acetyl analogs of combretastatin A-4: synthesis and biological studies” (Bioorg Med Chem, 2011).

How the values were obtained:
[1] = test system: NCI-H460; experiment: Growth inhibition of human NCI-H460 cells after 48 hrs by sulforhodamine B assay; type: functional; conditions: NCI-H460, 48 h
In short: (§1)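 NCI 60 human cancer cell line screen run at the National Cancer Institute. Cells had 48 h continuous exposure, and proliferation was read by sulforhodamine B staining. GI50 (50% growth inhibition) was taken from dose–response curves.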

[2] = test system: NCI-H522; experiment: Growth inhibition of human NCI-H522 cells after 48 hrs by sulforhodamine B assay; type: functional; conditions: NCI-H522, 48 h; in short: as §1
[3] = test system: SNB-19; experiment: Growth inhibition of human SNB19 cells after 48 hrs by sulforhodamine B assay; type: functional; conditions: SNB-19, 48 h
In short: (§2)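 Tested in the NCI 60 human cancer cell line panel. Cells were exposed continuously for 48 h and proliferation was read by sulforhodamine B staining. GI50 (concentration for 50% growth inhibition), TGI (total growth inhibition) and LC50 were taken from dose–response curves.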

[4] = test system: Mus musculus; experiment: Toxicity in DBA2 mouse assessed as change in hematocrit at 75 mg/kg, ip QD administered on alternate days for 17 days measured on day 23 relative to control; type: organism-based; design: dose 75 mg/kg, route intraperitoneal; conditions: in vivo, 408 h
In short: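 Healthy female DBA2 mice, 5–7 weeks old, five per group, received 75 mg/kg ip on days 1, 5, 9, 13 and 17. Vehicle was PET (PEG400/ethanol/Tween 80, 6:3:1), 5% glucose and DMSO, with final ethanol 15% and DMSO 10%. Controls received 100 µL vehicle. Body weight was measured every other day. At sacrifice on day 23, blood counts (hematocrit, WBC, granulocytes, platelets) and liver, kidney and spleen appearance and weight were assessed.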

[5] = test system: HL-60(TB); experiment: Growth inhibition of human HL-60(TB) cells after 48 hrs by sulforhodamine B assay; type: functional; conditions: HL-60, 48 h
In short: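 NCI 60 human cancer cell line panel, tested at the National Cancer Institute. Continuous 48 h drug exposure, with proliferation read by sulforhodamine B staining. Dose–response curves gave GI50 (concentration inhibiting growth by 50%), TGI (total growth inhibition) and LC50.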

[6] = test system: SR; experiment: Growth inhibition of human SR cells after 48 hrs by sulforhodamine B assay; type: functional; in short: as §2
[7] = test system: NCI-H226; experiment: Growth inhibition of human NCI-H226 cells after 48 hrs by sulforhodamine B assay; type: functional; conditions: NCI-H226, 48 h; in short: as §1

## COc1ccc(/C=C(/C(C)=O)c2cc(OC)c(OC)c(OC)c2)cc1O
[1]
  GI50: 0.263 µM
[1]; read-out: pTGI (converted)
  TGI: 1.32 µM
[2]
  GI50: 0.135 µM
[2]; read-out: pTGI (converted)
  TGI: 0.537 µM
[3]
  GI50: 0.676 µM
[3]; read-out: pTGI
  TGI: > 100 µM
[4]
  Activity: Non-toxic
[5]
  GI50: 0.0372 µM
[6]
  GI50: 0.0263 µM
[6]; read-out: pTGI
  TGI: > 100 µM
[7]
  GI50: 1 µM
[7]; read-out: pTGI
  TGI: > 100 µM
